This is a sample that favours compounds with a hit; in the whole collection about 3.1% have one here.
PGC1a acetyl inh: inhibitors of PGC1a acetylation signal, primary screen, cell-based, U2OS, AlphaScreen, inhibitor mode; AlphaScreen anti-acetyl-lysine; with virally co-expressed GCN5 acetyltransferase; inhibition, % at 15.6 µM; 350,000 compounds, 0.17% hits;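 active = every replicate shows inhibition of at least 40%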;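 also: 0% = neutral control wells and 100% = positive control wells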
PAX8 inh HTS: inhibitors of PAX8-driven TPO luciferase reporter, primary screen, RMG-I cells, single concentration | SteadyGlo, 24 h | inhibition, % at 12.6 µM | 360,000 compounds, 1.2% hits | AID 652154, 2013;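 active = mean replicate inhibition at least 60% with every replicate also reaching 60%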;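 also: luciferase light reporting Pax8 driven TPO promoter activity; plate controls were median of neutral control wells for no effect and mitoxantrone controls for full effect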
EWS-Fli block: EWS/Fli-driven NR0B1 reporter inhibitors, primary screen, A673 cells, NR0B1 luciferase, luminescence, MLPCN library | viability-normalised | inhibition, % at 12.6 µM | 350,000 compounds, 0.67% hits | AID 651661, 2012;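 active = mean inhibition of at least 50% after viability correction, with every replicate also passing that limit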;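 also: firefly luciferase signal divided by Alamar Blue viability fluorescence both relative to DMSO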
FN deposition inh: inhibitors of fibronectin matrix deposition, primary screen, AH1F cells, Alexa488-fibronectin fluorescence, plate reader; AH1F fibroblasts, overnight; inhibition, % at 12.6 µM; 350,000 compounds, 0.086% hits;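 active = mean inhibition across replicates of 30% or more, regardless of how many single replicates reach that level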;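 also: positive control wells lacked labelled fibronectin entirely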
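Assay system: AH1F fibroblast monolayer, labelled fibronectin deposition. Amount: 10000 cells per well. Also added: labelled fibronectin 24 nM. Compound: single-point pinned compound. Incubation: cell attachment 1 h, compound and FN exposure overnight. Detection: fluorescence after three HBSS washes, excitation 485 nm, emission 525 nm. Read-out: inhibition of fibronectin deposition signal.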
HIV Env fusion: inhibitors of HIV-1 Env-driven cell-cell fusion, primary screen, HeLa-JRFL effector, CEM21 target cells, luciferase | inhibition, % at 12.3 µM | 360,000 compounds, 1.1% hits | AID 651610, 2012;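 active = mean replicate inhibition score of at least 50 and every replicate individually at or above 50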;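 also: 0% = plate neutral controls and 100% = maraviroc near 300 nM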
FGF22 binding: binders of human FGF22 protein, primary screen, FGF22 synaptogenesis inhibitor project, biophysical, thermal shift, single point; Fibroblast growth factor 22 (Homo sapiens), Q9HCT0; recombinant FGF22 thermal shift, SYPRO orange fluorescence; percent of sucrose octasulfate shift, DMSO zero; activity (Tm shift, normalised), % at 9.99 µM; 340,000 compounds, 1.5% hits; AID 651658, 2012;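 active = mean Tm shift, scaled 0 neutral to 100 positive control, at about 1.3% or above, every replicate too, limit read from the data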
Target sequence (Q9HCT0 whole entry, looked up): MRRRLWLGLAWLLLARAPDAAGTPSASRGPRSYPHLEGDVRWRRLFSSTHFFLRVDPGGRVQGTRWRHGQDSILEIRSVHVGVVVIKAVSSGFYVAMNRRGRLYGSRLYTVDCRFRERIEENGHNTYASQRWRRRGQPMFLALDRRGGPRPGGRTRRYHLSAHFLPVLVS
The depositor's hits bear a star; [ ] = remark or other dose.

C[C@@H]1CN([C@@H](C)CO)C(=O)Cc2cc(NS(C)(=O)=O)ccc2O[C@H]1CN(C)C(=O)Nc1ccc(F)cc1 was read as PGC1a acetyl inh 5.9, PAX8 inh HTS -2.3, EWS-Fli block -12.0, FN deposition inh -0.9 and FGF22 binding 0.0.
`CC(C)CC(COCc1ccc([N+](=O)[O-])cc1)N1CCN(C(=O)c2ccc(C(F)(F)F)cc2)CCC1=O` (centres undefined) gave PGC1a acetyl inh 5.3, PAX8 inh HTS 19.3, EWS-Fli block 1.2, FN deposition inh 7.3, HIV Env fusion 36.2 and FGF22 binding 0.3.
For O=C(Nc1ccc(N2CCOCC2)c(Cl)c1)c1ccc([N+](=O)[O-])o1 the results were PAX8 inh HTS 71.5*, EWS-Fli block 13.8, HIV Env fusion inactive and FGF22 binding -0.1.
`Nc1ccc(Oc2ccc([N+](=O)[O-])cc2[N+](=O)[O-])cc1` gave PGC1a acetyl inh -1.9, EWS-Fli block -20.9 and FGF22 binding 0.3.
O=[N+]([O-])c1cccc(NC(=S)Nc2nc(-c3ccccc3Cl)cs2)c1 was read as PAX8 inh HTS 33.8, EWS-Fli block 7.3, HIV Env fusion 97.0* and FGF22 binding -0.2.
C[C@@H]1CN([C@@H](C)CO)C(=O)c2cc(C#CCN(C)C)cnc2O[C@H]1CN(C)C(=O)Cc1cccnc1 was read as PGC1a acetyl inh 7.9, EWS-Fli block 1.0, FN deposition inh -2.3, HIV Env fusion -13.1[16.7 µM] and FGF22 binding 0.0.
C[C@@H]1CCCCO[C@H](CN(C)C(=O)Nc2cccc3ccccc23)[C@H](C)CN([C@@H](C)CO)C(=O)c2cc(NS(=O)(=O)c3ccc(Cl)cc3)ccc2O1 was read as PGC1a acetyl inh -12.2, PAX8 inh HTS 75.7*, EWS-Fli block 13.3, FN deposition inh 5.7, HIV Env fusion -10.6[16.7 µM] and FGF22 binding -0.4.
`CC(=O)NC(c1ccc(Cl)cc1)c1ccc2cccnc2c1O` (centres undefined) gave PGC1a acetyl inh -6.9, PAX8 inh HTS 94.9*, EWS-Fli block 43.6, FN deposition inh -7.5, HIV Env fusion 0.9 and FGF22 binding -0.2.
`COc1ccc(C(NC(=O)c2c(F)c(F)c(F)c(F)c2F)c2ccccc2)cc1` (centres undefined) gave PGC1a acetyl inh 84.6*, PAX8 inh HTS -2.7, EWS-Fli block 61.8*, FN deposition inh 4.9, HIV Env fusion 1.7 and FGF22 binding 0.2.
`COC1OC(COCc2ccccc2)C2OC(C)(C)OC2C1O` (centres undefined) gave PAX8 inh HTS 104.0*, EWS-Fli block -6.6, FN deposition inh -3.3, HIV Env fusion 7.8 and FGF22 binding 40.9.
Cn1c(=O)c2nc(-c3ccccc3)c(-c3ccccc3)nc2n(C)c1=O was read as PGC1a acetyl inh 6.2, PAX8 inh HTS 1.8, EWS-Fli block 7.1, FN deposition inh 0.4, HIV Env fusion -15.6 and FGF22 binding -0.1.
CCCNC(=O)C[C@H]1C[C@H]2c3cc(NC(=O)CN(C)C)ccc3O[C@H]2[C@H](CO)O1 was read as PGC1a acetyl inh 3.4, PAX8 inh HTS 2.5, EWS-Fli block 1.6, FN deposition inh -19.7, HIV Env fusion 88.8*[16.7 µM] and FGF22 binding -0.1.
For O=C(CSc1nnnn1C1CCCC1)Nc1ccc(F)cc1 the results were PGC1a acetyl inh -7.4, PAX8 inh HTS -17.3, FN deposition inh 9.6 and HIV Env fusion 6.2.
For NS(=O)(=O)c1ccc(NC(=O)C(Sc2ccccc2)c2ccccc2)cc1 (centres undefined) the results were PAX8 inh HTS 17.5, EWS-Fli block -1.6, FN deposition inh 3.1, HIV Env fusion inconclusive and FGF22 binding 1.4*.
Screening NS(=O)(=O)c1ccc(NC(=S)NCCc2ccccc2)cc1 returned PGC1a acetyl inh 6.1, PAX8 inh HTS 4.5, EWS-Fli block -24.9, FN deposition inh -8.9, HIV Env fusion -39.3 and FGF22 binding 2.2*.
For CC(C)NC(=O)Nc1ccc2c(c1)C(=O)N([C@H](C)CO)C[C@@H](C)[C@@H](CN(C)Cc1ccc(C(F)(F)F)cc1)OCCCC[C@@H](C)O2 the results were PGC1a acetyl inh -1.7, PAX8 inh HTS -12.8, EWS-Fli block -0.6, FN deposition inh 16.7, HIV Env fusion 34.8[16.7 µM] and FGF22 binding -0.3.

Screens (PubChem)
